22 compounds from ChEMBL document CHEMBL4680078, “Inhibitors of the Cysteine Synthase CysM with Antibacterial Potency against Dormant Mycobacterium tuberculosis” (J Med Chem, 2016) can be followed below.

Active and inactive are the calls of the source. The calls are words filed in the database; no cut-off is given here.

Series [1] concerns Mycobacterium tuberculosis. Kind of series: Antimycobacterial activity against Mycobacterium tuberculosis H37Rv assessed as inhibition of microbial growth incubated for 5 days by alamar blue assay. To be noted: 120 h, time 5 day. Format: functional. A general note: Alamar Blue is a resazurin reagent that responds to reducing activity.
The test system of series [2] is Mycobacterium tuberculosis. Kind of series: Antimycobacterial activity against Mycobacterium tuberculosis H37Rv grown under nutrient starvation condition assessed as reduction in nonreplicating cells count incubated for 7 days at 10 ug/ml. To be noted: for log(activity): dose 10 µg/ml, time 7 day; for Activity: dose 10.0 µg/ml, time 7.0 day. Type of series: functional.

Series [3] concerns Mycobacterium tuberculosis. Kind of series: Inhibition of Mycobacterium tuberculosis CysM expressed in Escherichia coli strain BL21 (DE3) assessed as reduction in amino-acrylate intermediate formation by measuring residual enzyme activity at 100 uM incubated for 5 mins in presence of OPS by spectrophotometry. Put shortly: (§1)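 Orthogonal activity assay with recombinant CysM, following formation of the α-aminoacrylate intermediate in the first half-reaction with OPS. Apparent first-order rate constants (kobs) determined. Only residual activities below 20% are reliably quantified; >20% remaining activity is reported as a limit.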

The subject of series [4] is Mycobacterium tuberculosis. Kind of series: Bactericidal activity against Mycobacterium tuberculosis H37Rv grown under nutrient starvation condition assessed as reduction in nonreplicating cells count incubated for 7 days at 10 ug/ml in presence of 0.2 mM cysteine. Format: functional, organism-based. Conditions: dose 10.0 µg/ml, time 7.0 day. In short, it runs like this: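 Nutrient-starved, nonreplicating H37Rv culture exposed to compound at 10 µg/ml alongside added L-cysteine (series 0.0, 0.05, 0.2, 0.5 mM) and an untreated control. Viable bacteria counted by most probable number (MPN) assay. Run in triplicate.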

For series [5], the system named is Mycobacterium tuberculosis. Kind of series: Inhibition of Mycobacterium tuberculosis CysM expressed in Escherichia coli strain BL21 (DE3) assessed as apparent first-order rate constant for the formation of the alpha-aminoacrylate intermediate at 100 uM incubated for 5 mins in presence of OPS by spectrophotometry. In short, it runs like this: as §1
Series [6] can be described thus: Binding affinity to Mycobacterium tuberculosis CysM expressed in Escherichia coli strain BL21 (DE3) incubated for 5 mins by PLP fluorescence-based screening assay. In short, it runs like this: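 Binding measured by the rise in fluorescence emission of the enzyme-bound PLP cofactor on ligand binding, using recombinant CysM at 2 µM. Kd obtained by fitting the ligand concentration dependence to a 1:1 binding-site model. Affinities approaching sub-µM are limited by protein concentration.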

The subject of another series is HepG2. Put plainly: Cytotoxicity in human HepG2 cells assessed as reduction in cell viability at 10 uM incubated for 72 hrs by Cell-titer-Glo assay. Format: cell-based. To be noted: hepg2, 72 h.
In a further series the test system is J774.A1. Kind of series: Cytotoxicity in mouse J774.A1 cells assessed as reduction in cell viability at 10 uM incubated for 72 hrs by Cell-titer-Glo assay. Type of series: cell-based. Conditions: j774.a1, 72 h.
Series [7] relates to Mycobacterium tuberculosis. Put plainly: Selectivity index, ratio of Kd for binding affinity to Mycobacterium tuberculosis CysK2 to Kd for binding affinity to Mycobacterium tuberculosis CysM expressed in Escherichia coli strain BL21 (DE3).
For the next series, the system named is THP-1. Put plainly: Cytotoxicity in human THP-1 cells assessed as reduction in cell viability at 10 uM incubated for 72 hrs by Cell-titer-Glo assay. Format: cell-based. To be noted: thp-1, 72 h.
Series [8] relates to Mycobacterium tuberculosis. Put plainly: Selectivity index, ratio of Kd for binding affinity to Mycobacterium tuberculosis CysK1 to Kd for binding affinity to Mycobacterium tuberculosis CysM expressed in Escherichia coli strain BL21 (DE3).
Series [9] in a line: Binding affinity to Mycobacterium tuberculosis CysK2 by PLP fluorescence-based screening assay.
The nature of series [10]: Binding affinity to Mycobacterium tuberculosis CysK1 by PLP fluorescence-based screening assay.
The target in series [11] is T1, Cystathionine beta-synthase (Homo sapiens) (UniProt P35520).
T1 sequence (whole entry): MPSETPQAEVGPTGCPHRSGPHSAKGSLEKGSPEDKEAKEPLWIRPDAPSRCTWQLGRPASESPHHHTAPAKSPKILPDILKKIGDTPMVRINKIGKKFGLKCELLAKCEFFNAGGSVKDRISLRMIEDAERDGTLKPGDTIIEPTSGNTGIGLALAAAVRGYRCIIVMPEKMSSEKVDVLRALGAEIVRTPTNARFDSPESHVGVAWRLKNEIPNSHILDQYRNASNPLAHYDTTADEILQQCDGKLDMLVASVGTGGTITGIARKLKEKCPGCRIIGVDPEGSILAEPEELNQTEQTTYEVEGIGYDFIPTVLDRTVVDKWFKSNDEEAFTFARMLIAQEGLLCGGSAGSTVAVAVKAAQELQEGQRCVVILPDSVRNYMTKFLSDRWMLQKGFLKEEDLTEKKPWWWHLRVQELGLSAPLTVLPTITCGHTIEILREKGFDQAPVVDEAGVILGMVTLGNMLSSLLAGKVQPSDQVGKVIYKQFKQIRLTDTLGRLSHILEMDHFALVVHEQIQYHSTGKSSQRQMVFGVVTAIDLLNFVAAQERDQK
Put plainly: (§2) Binding affinity to human CBS by PLP fluorescence-based screening assay.

Another series has as its system SH-SY5Y. Put plainly: Cytotoxicity in human SH-SY5Y cells assessed as reduction in cell viability at 10 uM incubated for 72 hrs by Cell-titer-Glo assay. Format: cell-based.
The nature of series [12]: Stability in presence of cysteine assessed as compound degradation incubated for 24 hrs by spectroscopy analysis. Type of series: physicochemical.
Series [13] can be described thus: Binding affinity to Mycobacterium tuberculosis CysM by ITC analysis. A general note: In ITC the heat of successive injections is recorded.
A short description of series [14]: Stability in presence of cysteine assessed as compound degradation incubated for 24 hrs by HPLC analysis. Format: physicochemical.
Series [15] is described as follows: Stability in presence of cysteine assessed as compound degradation incubated for 24 hrs by mass-spectrometry. Format: physicochemical.
The nature of series [16]: Selectivity index, ratio of Kd for binding affinity to human CBS to Kd for binding affinity to Mycobacterium tuberculosis CysM expressed in Escherichia coli strain BL21 (DE3).
For series [17], the target named is T2, Cystathionine beta-synthase (Homo sapiens, UniProt P35520).
T2 sequence (P35520 whole entry): T1 sequence (whole entry)
The description is as §2.

For the compound `O=C(Nc1cccc(-c2ccccc2)c1)Nc1ccc(C(=O)O)c(O)c1`, the MIC in series [1] came out at 2.2 µM. The “log(activity)” value in series [2] is 3. Also, in series [3], the Activity amounted to 1.2%. Besides, the result in [4] was inactive. The K in series [5] is 0.48 min⁻¹. The Kd in [6] (read-out: Kd) was 4.5 µM.

As to `O=C(Nc1ccc(Cl)c(Cl)c1)Nc1ccc(C(=O)O)cc1O`, in [5], the K was above 20 min⁻¹. In series [6], the Kd entry is “Not Active”.

As for `O=C(Nc1cccc(C(=O)O)c1)Nc1cccc(-c2ccccc2)c1`, in series [1], the MIC came out at 18.8 µM. The Activity result in the series on HepG2 was “Non-Toxic”; in the series with J774.A1, “Non-Toxic”; in series [3] it was 0.6%; in the series on THP-1, “Non-Toxic”; in the series on SH-SY5Y it was “Non-Toxic”. Also, the Ratio was 15 in series [7] and above 80 in series [8]. Moreover, the Kd in series [9] is 22.6 µM; in [10], 96.8 µM; in [6] (read-out: Kd), 1.7 µM. Moreover, the K in series [5] is 0.24 min⁻¹. Also, the result in [11] was inactive.

Consider `COc1ccc(NC(=O)Nc2cccc(C(=O)O)c2)cc1`, for which the MIC in [1] amounted to 21.8 µM. Also, the result in series [2] was inactive. In addition, the Activity in series [3] was 9.9%. The K in series [5] came out at 3.84 min⁻¹. Also, the Kd in [6] (read-out: Kd) came to 11.3 µM.

Regarding `O=C(O)c1cccc(NS(=O)(=O)c2ccc(Cl)c(Cl)c2)c1`, the K in series [5] was above 20 min⁻¹. Further, the Kd result in series [6] was “Not Active”.

Turning to `O=C(O)c1cccc(NC(=S)Nc2ccc(Cl)cc2)c1`, the K in series [5] is above 20 min⁻¹. Moreover, the Kd in series [6] (read-out: Kd) is above 300 µM.

Turning to `O=C(Nc1cccc(C(=O)O)c1)Nc1ccc(Cl)c(Cl)c1`, the MIC in series [1] amounted to 9.6 µM. Moreover, the Activity entry was “Non-Toxic” in the series on HepG2; “Non-Toxic” in the series on J774.A1; 0.3% in series [3]; “Non-Toxic” with THP-1; “Non-Toxic” with SH-SY5Y. The “log(activity)” value in [2] came out at 3. Further, the Ratio in series [7] is 15; in series [8] it was above 80; in [16] it was 300. Also, the Stabilty result in series [12], in series [14] and in series [15] was “Unstable” in each case. In addition, in [4], the result was inactive. Besides, the dissociation constant Kd in series [13] is 0.32 µM; in series [9], 30.1 µM; in [10], 241 µM; in series [17], 94 µM. For the same compound, the K in [5] was determined as 0.1 min⁻¹.

Turning to `O=C(Nc1ccc(Br)cc1)Nc1cccc(C(=O)O)c1`, the MIC in series [1] worked out at 18.6 µM. Moreover, the Activity result with HepG2 was “Non-Toxic”; in the series with J774.A1 it was “Non-Toxic”; in [3], 1.2%; in the series on THP-1 it was “Non-Toxic”; with SH-SY5Y, “Non-Toxic”. For the same compound, the outcome in series [2] was inactive. Besides, in series [13], the affinity, expressed as Kd, was 1.4 µM. Further, the K in series [5] worked out at 0.48 min⁻¹.

Consider `Cc1ccc(C(=O)Nc2cccc(C(=O)O)c2)cc1`, for which the K in [5] is above 20 min⁻¹. Also, the Kd result in [6] was “Not Active”.

For the compound `NNC(=O)c1ccncc1` [ISONIAZID], the MIC in series [1] turned out to be 0.4 µM. In addition, the “log(activity)” value in [2] was found to be 1.

As for `O=C(NCc1ccc(Cl)c(Cl)c1)Nc1cccc(C(=O)O)c1`, in series [5], the K was above 20 min⁻¹. The Kd in series [6] (read-out: Kd) was above 300 µM.

As to `O=C(Nc1cccc(-c2nnn[nH]2)c1)Nc1ccc(Cl)c(Cl)c1`, in series [5], the K was above 20 min⁻¹. Moreover, in series [6], the Kd result is recorded as “Not Active”.

For `Cc1ccc(NC(=O)Nc2cccc(C(=O)O)c2)cc1`, the MIC in [1] was 23.1 µM. In addition, the Activity in [3] turned out to be 4.9%. In addition, in series [5], the K was 1.92 min⁻¹. Moreover, in series [6] (read-out: Kd), the Kd turned out to be 8 µM.

For the compound `O=C(Nc1ccc(Cl)cc1)Nc1cccc(C(=O)O)c1`, in [1], the MIC turned out to be 21.5 µM. Further, the Activity result in the series with HepG2 was “Non-Toxic”; in the series with J774.A1 it was “Non-Toxic”; in series [3], 0.6%; in the series on THP-1 it was “Non-Toxic”; with SH-SY5Y it was “Non-Toxic”. Also, in series [2], the outcome was inactive. Besides, in series [13], binding was put at a Kd of 3.4 µM. Moreover, the K in [5] worked out at 0.24 min⁻¹.

Regarding `O=C(Nc1ccc([N+](=O)[O-])cc1)Nc1cccc(C(=O)O)c1`, the MIC in series [1] was determined as 20.7 µM. In addition, the outcome in series [2] was inactive. For the same compound, the Activity in series [3] came to 5.7%. Also, the K in [5] turned out to be 2.22 min⁻¹. In addition, the Kd in series [6] (read-out: Kd) worked out at 10.5 µM.

Regarding `CC(=O)c1ccc(NC(=O)Nc2cccc(C(=O)O)c2)cc1`, the K in series [5] was above 20 min⁻¹. Besides, the Kd in [6] (read-out: Kd) came out at 111 µM.

Take `CO[C@H]1/C=C/O[C@@]2(C)Oc3c(C)c(O)c4c(O)c(c(/C=N/N5CCN(C)CC5)c(O)c4c3C2=O)NC(=O)/C(C)=C\C=C\[C@H](C)[C@H](O)[C@@H](C)[C@@H](O)[C@@H](C)[C@H](OC(C)=O)[C@@H]1C` [RIFAMPIN]: the MIC in series [1] worked out at 0.5 µM.

With `O=C(Nc1ccc(-c2cccc(Cl)c2Cl)cc1)Nc1cccc(C(=O)O)c1`, the Activity entry with HepG2, with J774.A1, in the series on THP-1 and in the series on SH-SY5Y was “Non-Toxic” throughout.

`O=C(Nc1ccc(Cl)c(Cl)c1)Nc1ccc(O)c(C(=O)O)c1`: in series [5], the K is above 20 min⁻¹. Moreover, the Kd entry in series [6] was “Not Active”.

Consider `O=C(Nc1ccccc1)Nc1cccc(C(=O)O)c1`, for which the Activity in series [3] was 2.6%. Moreover, the K in [5] was found to be 1.02 min⁻¹. For the same compound, the Kd in series [6] (read-out: Kd) turned out to be 12.9 µM.

On to `O=C(Nc1cccc(-c2ccccc2)c1)Nc1ccc(O)c(C(=O)O)c1`, for which the Activity entry was “Non-Toxic” in the series on HepG2; “Non-Toxic” in the series with J774.A1; 0.6% in series [3]; “Non-Toxic” in the series with THP-1; “Non-Toxic” in the series on SH-SY5Y. In series [13], the Kd is 2.2 µM. In addition, the K in series [5] amounted to 0.23 min⁻¹.

Regarding `O=C(Nc1ccc(C(=O)O)c(O)c1)Nc1ccc(Cl)c(Cl)c1`, in series [5], the K is above 20 min⁻¹. In series [6], the Kd entry was “Not Active”.

As usually defined, the MIC is the least concentration at which growth counts as inhibited. As a reminder, the Kd is the equilibrium constant for the complex coming apart.
